Assay results reported in ChEMBL document CHEMBL1156820, “Novel highly potent and selective sigma 1 receptor antagonists related to spipethiane” (J Med Chem, 2010).
Activity calls are given as the source filed them.

Assays:
[1] = target: Sigma non-opioid intracellular receptor 1 (Homo sapiens, UniProt Q99720); assay: Displacement of [3H](+)-pentazocine from sigma1 receptor in human Jurkat cell membrane; format: cell membranes
[2] = Displacement of [3H]DTG from sigma2 receptor in rat cerebral cortex cell membrane; format: cell membranes
How it was run: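 Rat cerebral cortex membranes (100-200 μg protein) incubated with [3H]DTG (5 nM) and 300 nM (+)-pentazocine to mask σ1 sites, across a range of test concentrations, 2 h at 22 °C in 5 mM Tris/HCl pH 7.4. Nonspecific binding defined with 10 μM haloperidol. GF/B filtration, scintillation counting. Triplicates; Ki from two to three experiments.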

[3] = Selectivity for human sigma1 receptor over rat sigma2 receptor
How it was run: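 Selectivity ratio is the antilog of pKi(σ1) minus pKi(σ2). σ1 binding: Jurkat membranes with [3H](+)-pentazocine (8 nM). σ2 binding: rat cortex membranes with [3H]DTG (5 nM) plus 300 nM (+)-pentazocine. Both run 2 h at 22 °C in 5 mM Tris/HCl pH 7.4, nonspecific binding with 10 μM haloperidol.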

[4] = Antagonist activity at sigma2 receptor in guinea pig ileum longitudinal muscle assessed as inhibition of 5-HT-induced contractions; format: functional, tissue-based; settings: Cavia porcellus
How it was run: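 Longitudinal muscle/myenteric plexus ileum segments from male guinea pigs (300-400 g), 1 g tension, Tyrode's at 37 °C gassed with 95% O2/5% CO2, 1 μM ketanserin present throughout. After 90 min equilibration, three noncumulative 5-HT concentration-response curves; the second is run with test compound. 5-HT contact 1 min, 20 min washes between doses; peak isotonic contraction recorded.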

NCI/ADR-RES [5] = assay: Growth inhibition of human MCF7/ADR cells highly expressing sigma1 receptor at 10 uM after 48 hrs by SRB assay; format: functional, cell-based
How it was run: (§1)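 MCF-7 or MCF-7/ADR cells seeded at 1 × 10⁴/well, dosed after 24 h with 10 μM compound for 48 h at 37 °C, 5% CO2. Fixed with cold TCA, stained with 0.4% SRB in 1% acetic acid, dye solubilized in 10 mM Tris, absorbance read at 520 nm. Percent inhibition given as mean ± SEM of three experiments.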

MCF7 [6] = assay: Growth inhibition of human MCF7 cells at 10 uM after 48 hrs by SRB assay; format: functional, cell-based; how it was run: as §1
[7] = Growth inhibition of human MCF7/ADR cells highly expressing sigma1 receptor after 48 hrs by SRB assay; format: functional; settings: NCI/ADR-RES
How it was run: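 Cells seeded at 1 × 10⁴/well; after 24 h, compound (10 nM-10 μM) added in quadruplicate for 48 h at 37 °C, 5% CO2, with a time-zero plate read. TCA fixation, 0.4% SRB stain, absorbance at 520 nm. GI50 is the concentration halving net protein increase, interpolated from % growth versus log concentration; mean of triplicates.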

[8] = Cell cycle arrest in human MCF7/ADR cells highly expressing sigma1 receptor assessed as accumulation at G0/G1 phase at 10 uM after 48 hrs by propidium iodide staining based flow cytometry relative to control; format: functional; settings: NCI/ADR-RES
How it was run: (§2)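 MCF-7 or MCF-7/ADR cells (3 × 10⁵/mL) held 48 h at 37 °C, 5% CO2 with 10 μM compound. Fixed in cold 70% ethanol for 15 min on ice, then stained 40 min at 37 °C with PI (50 μg/mL) plus RNase A (0.1 mg/mL) and 0.05% Triton X-100. Flow cytometry over 10000 events; one of three experiments shown.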

[9] = Cell cycle arrest in human MCF7/ADR cells highly expressing sigma1 receptor assessed as accumulation at S phase at 10 uM after 48 hrs by propidium iodide staining based flow cytometry relative to control; format: functional; settings: NCI/ADR-RES; how it was run: as §2
[10] = Cell cycle arrest in human MCF7/ADR cells highly expressing sigma1 receptor assessed as accumulation at G2/M phase at 10 uM after 48 hrs by propidium iodide staining based flow cytometry relative to control; format: functional; settings: NCI/ADR-RES; how it was run: as §2
Mus musculus [11] = assay: Increase in morphine-induced analgesia in CD1 mouse at 1 mg/kg, sc administered 30 mins before morphine challenge measured after 60 to 120 mins post morphine challenge by radiant heat tail flick test; format: functional, organism-based; set-up: dose 1 mg/kg
How it was run: (§3)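 Male CD-1 mice, 25-35 g. Radiant heat tail flick, IR source aimed at the lower third of the tail. Basal latency (2-3 s) is the mean of two trials 30 min apart. Drug 1 mg/kg sc or vehicle (DMSO 1%) given 30 min before morphine 5.0 mg/kg sc or saline. Read at 30, 60, 90 and 120 min after morphine; cutoff 12 s. Reported as %MPE, mean ± SEM, n=8; ANOVA with Student-Newman-Keuls.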

Mus musculus [12] = assay: Analgesic effect in CD1 mouse at 1 mg/kg, sc by radiant heat tail flick test; format: functional, organism-based; set-up: dose 1 mg/kg; how it was run: as §3
MCF7 [13] = assay: Cell cycle arrest in human MCF7 cells assessed as accumulation at G0/G1 phase at 10 uM after 48 hrs by propidium iodide staining based flow cytometry relative to control; format: functional; how it was run: as §2
MCF7 [14] = assay: Cell cycle arrest in human MCF7 cells assessed as accumulation at S phase at 10 uM after 48 hrs by propidium iodide staining based flow cytometry relative to control; format: functional; how it was run: as §2
MCF7 [15] = assay: Cell cycle arrest in human MCF7 cells assessed as accumulation at G2/M phase at 10 uM after 48 hrs by propidium iodide staining based flow cytometry relative to control; format: functional; how it was run: as §2
MCF7 [16] = assay: Induction of apoptosis in human MCF7 cells at 10 uM after 48 hrs by Annexin V staining based flow cytometry relative to control; format: functional
How it was run: (§4)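 MCF-7 or MCF-7/ADR cells (3 × 10⁵/mL) exposed to 10 μM compound for 48 h at 37 °C, 5% CO2. Stained with Annexin V-FITC (1:40) for 10 min at room temperature in binding buffer (10 mM Hepes pH 7.4, 140 mM NaCl, 2.5 mM CaCl2), then read by FACS. Reported as % Annexin V+ cells, mean ± SEM of three experiments.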

NCI/ADR-RES [17] = assay: Induction of apoptosis in human MCF7/ADR cells highly expressing sigma1 receptor at 10 uM after 48 hrs by Annexin V staining based flow cytometry relative to control; format: functional; how it was run: as §4

Sigma non-opioid intracellular receptor 1, sequence (Q99720 whole entry): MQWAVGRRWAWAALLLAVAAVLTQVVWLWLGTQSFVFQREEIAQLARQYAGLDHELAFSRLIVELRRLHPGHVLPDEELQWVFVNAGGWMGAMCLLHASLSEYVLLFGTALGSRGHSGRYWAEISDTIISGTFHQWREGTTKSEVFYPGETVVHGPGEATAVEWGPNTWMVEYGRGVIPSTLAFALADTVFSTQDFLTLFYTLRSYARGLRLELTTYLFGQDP

| SMILES | Ki selectivity ratio (sigma2/sigma1) [3] | Ki [1] [pM] | IC50 [4] [µM] | pKi [2] | Activity (NCI/ADR-RES [5]) | Activity (MCF7 [6]) | further results |
| --- | --- | --- | --- | --- | --- | --- | --- |
| O=C1CC(C2CCN(CCc3ccccc3)CC2)Oc2ccccc21 (racemic) | 76 |  |  | 8.08 | Active | inactive |  |
| O=C1CC(C2CCN(Cc3ccccc3)CC2)Oc2ccccc21 (racemic) | 2630 |  |  | 6.76 | Active | inactive | Activity [8]: 62.7%; Activity [9]: 14%; Activity [10]: 23.3% |
| O=C1CC(C2CCN(Cc3ccccc3)CC2)Sc2ccccc21 (racemic) |  |  |  | 5.81 | Active | inactive | Activity [8]: 61.5%; Activity [9]: 13.9%; Activity [10]: 24.4%; Activity (Mus musculus [11]): Active; Activity (Mus musculus [12]): inactive |
| O=C(CCCN1CCC(O)(c2ccc(Cl)cc2)CC1)c1ccc(F)cc1 [HALOPERIDOL] |  |  |  | 6.95 |  |  |  |

Second part, led by results:

| Ki selectivity ratio (sigma2/sigma1) [3] | Ki [1] [pM] | IC50 [4] [µM] | SMILES | pKi [2] | Activity (NCI/ADR-RES [5]) | Activity (MCF7 [6]) | further results |
| --- | --- | --- | --- | --- | --- | --- | --- |
| 36 |  |  | c1ccc(CN2CCC3(CCc4ccccc4O3)CC2)cc1 | 7.66 |  |  | pKi ([1]; jurkat): 9.21 |
| 32 | 437 | > 10 | c1ccc(CN2CCC3(CCc4ccccc4C3)CC2)cc1 | 7.85 |  |  |  |
| 2510 | 89.1 | > 10 | c1ccc(CN2CCC3(CC2)OCc2ccccc2S3)cc1 | 6.65 | Active | inactive |  |
| 1440 | 209 | 7.2 | O=C1CC2(CCN(Cc3ccccc3)CC2)Oc2ccccc21 | 6.52 | Active | inactive | GI50 [7]: 10 µM |
| 2340 | 97.7 | 3.9 | c1ccc(CN2CCC3(CC2)OCc2ccccc2O3)cc1 | 6.64 | Active | inactive |  |
| 1000 | 57.5 | 8.4 | c1ccc(CN2CCC(C3CCc4ccccc4S3)CC2)cc1 (racemic) | 7.24 | Active | inactive |  |
| 676 | 589 | 6.3 | c1ccc(CN2CCC3(CCc4ccccc4S3)CC2)cc1 [SPIPETHIANE] | 6.4 | Active | inactive | Activity (MCF7 [13]): 73%; Activity (MCF7 [14]): 10%; Activity (MCF7 [15]): 17%; Activity [8]: 55.1%; Activity [9]: 20.1%; Activity [10]: 24.8%; Activity (MCF7 [16]): 2.7%; Activity (NCI/ADR-RES [17]): 5.4% |
